# Measurements taken from ChEMBL document CHEMBL4823246, “Fragment-like Chloroquinolineamines Activate the Orphan Nuclear Receptor Nurr1 and Elucidate Activation Mechanisms” (J Med Chem, 2021).
# Active and inactive are the calls of the source. The rule behind the calls is not given here.
# Biological target: T1, Nuclear receptor subfamily 4 group A member 2 (Homo sapiens, UniProt P43354)
# Test: Inverse agonist activity at Gal4-fused human Nurr1 LBD expressed in HEK293T cells co-expressing firefly luciferase assessed as luciferase activity incubated for 12 to 14 hrs by hybrid reporter gene assay
# Type: cell-based
# Details: not given
# In short: (§1)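 HEK293T cells, seeded 3 × 10⁴/well the day before, were transiently transfected with a Gal4–human Nurr1 LBD hybrid receptor, a Gal4-responsive firefly luciferase reporter (pFR-Luc) and SV40-renilla luciferase. Five hours later cells received compound in Opti-MEM with 0.1% DMSO for 12−14 h, then a dual-luciferase read-out. Firefly/renilla ×1000 gave RLU; fold activation was taken vs DMSO. Duplicates, ≥3 independent runs; EC50/IC50 are mean SD.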
# T1 sequence (P43354 whole entry, the tested form may be a part): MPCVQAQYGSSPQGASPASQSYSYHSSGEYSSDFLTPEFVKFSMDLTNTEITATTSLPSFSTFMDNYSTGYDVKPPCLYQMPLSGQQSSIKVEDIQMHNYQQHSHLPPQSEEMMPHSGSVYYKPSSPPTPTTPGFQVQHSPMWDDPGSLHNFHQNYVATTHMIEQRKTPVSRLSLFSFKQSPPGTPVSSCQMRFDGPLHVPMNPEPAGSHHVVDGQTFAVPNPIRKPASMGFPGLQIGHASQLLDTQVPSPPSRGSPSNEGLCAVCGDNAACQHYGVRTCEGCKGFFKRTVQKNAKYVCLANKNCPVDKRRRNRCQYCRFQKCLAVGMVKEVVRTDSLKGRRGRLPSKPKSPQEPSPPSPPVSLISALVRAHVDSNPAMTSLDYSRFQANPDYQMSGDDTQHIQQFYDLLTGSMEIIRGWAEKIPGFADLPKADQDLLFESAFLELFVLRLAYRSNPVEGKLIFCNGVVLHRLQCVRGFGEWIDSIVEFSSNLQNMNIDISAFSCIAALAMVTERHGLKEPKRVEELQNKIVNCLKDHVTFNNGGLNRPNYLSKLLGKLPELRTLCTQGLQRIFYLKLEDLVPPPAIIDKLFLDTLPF
row,IC50 [µM],SMILES
1,132,O=C(O)CCCNc1ccnc2cc(Cl)ccc12
2,89,Clc1ccc2cccnc2c1

# Biological target: T1, Nuclear receptor subfamily 4 group A member 2
# Test: Agonist activity at Gal4-fused human Nurr1 LBD expressed in HEK293T cells co-expressing firefly luciferase assessed as luciferase activity at 10 uM incubated for 12 to 14 hrs by hybrid reporter gene assay
# Type: cell-based
# Details: time 12-14 hrs
# In short: as §1
row,Activity,SMILES
1,inactive,Clc1ccc2c(NCc3ccccc3)ccnc2c1
2,inactive,CC(CCCN(C)C)Nc1cccc2c(Cl)cccc12 (stereo not drawn)
3,inactive,O=C(OCC(O)CO)c1ccccc1Nc1ccnc2cc(Cl)ccc12 (stereo not drawn)

# Biological target: T1, Nuclear receptor subfamily 4 group A member 2
# Test: Agonist activity at Gal4-fused human Nurr1 LBD expressed in HEK293T cells co-expressing firefly luciferase assessed as luciferase activity at 30 uM incubated for 12 to 14 hrs by hybrid reporter gene assay
# Type: cell-based
# Details: time 12-14 hrs
# In short: as §1
row,Activity,SMILES
1,inactive,Oc1ccc(Nc2ccnc3cc(Cl)ccc23)cc1
2,inactive,CC1CCC(Nc2ccnc3cc(Cl)ccc23)CC1 (stereo not drawn)

# Biological target: T1, Nuclear receptor subfamily 4 group A member 2
# Test: Agonist activity at Gal4-fused human Nurr1 LBD expressed in HEK293T cells co-expressing firefly luciferase assessed as luciferase activity at 200 uM incubated for 12 to 14 hrs by hybrid reporter gene assay
# Type: cell-based
# Details: time 12-14 hrs
# In short: as §1
row,Activity,SMILES
1,inactive,Nc1cncc2c(Cl)cccc12

# Biological target: T1, Nuclear receptor subfamily 4 group A member 2
# Test: Agonist activity at Gal4-fused human Nurr1 LBD expressed in HEK293T cells co-expressing firefly luciferase assessed as luciferase activity incubated for 12 to 14 hrs by hybrid reporter gene assay
# Type: cell-based
# Details: not given
row,EC50 [µM],SMILES
1,49,Nc1ccnc2c(Cl)cccc12
2,12,CCCCNc1cc(C)nc2c(Cl)cccc12
3,116,CCN(CC)Cc1cccc(Nc2ccnc3cc(Cl)ccc23)c1
4,31,Cc1cc(NC(C)C)c2cccc(Cl)c2n1
5,17,Cc1cc(NC(C)C(C)C)c2cccc(Cl)c2n1 (stereo not drawn)

# The next lines start with the compound.
row,SMILES,EC50 [µM]
1,Nc1cc(Cl)cc2ncccc12,19
2,Cc1cc(N)c2ccc(Cl)cc2n1,33
3,Nc1ccnc2cc(Cl)ccc12,259
4,Nc1ccnc2ccc(Cl)cc12,117

# Biological target: T2, Retinoic acid receptor RXR-alpha (Homo sapiens) (UniProt P19793)
# T2 sequence (whole entry): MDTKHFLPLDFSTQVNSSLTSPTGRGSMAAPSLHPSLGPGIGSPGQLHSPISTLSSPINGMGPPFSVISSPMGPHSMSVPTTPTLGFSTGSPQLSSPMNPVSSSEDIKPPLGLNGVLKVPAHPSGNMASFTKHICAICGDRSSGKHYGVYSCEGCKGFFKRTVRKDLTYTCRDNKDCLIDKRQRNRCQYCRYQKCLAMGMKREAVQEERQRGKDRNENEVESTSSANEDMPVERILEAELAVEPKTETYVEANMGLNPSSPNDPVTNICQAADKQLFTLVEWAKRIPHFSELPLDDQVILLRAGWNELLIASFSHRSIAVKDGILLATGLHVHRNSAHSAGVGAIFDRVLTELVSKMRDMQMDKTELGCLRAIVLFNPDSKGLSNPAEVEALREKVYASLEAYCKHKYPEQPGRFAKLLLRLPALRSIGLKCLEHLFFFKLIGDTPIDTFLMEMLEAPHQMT
# Test: Agonist activity at full length human RxRalpha heterodimer response element DR5 expressed in HEK293T cells co-expressing firefly luciferase assessed as firefly luciferase activity up to 100 uM incubated for 12 to 14 hrs by hybrid reporter gene assay
# Type: cell-based
# Details: filed as agonist, dose microM <=100, time 12-14 hrs
# In short: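 Full-length receptor assay in HEK293T cells transiently cotransfected with pFR-Luc-DR5 reporter, human Nurr1 (pcDNA3.1-hNurr1-NE), human RXR (pSG5-hRXR) and SV40-renilla. Five hours post-transfection, compound was added in Opti-MEM with 0.1% DMSO for 12−14 h, then a dual-luciferase read-out. Firefly/renilla ×1000 gave RLU, expressed as fold over DMSO control. Duplicates, ≥3 independent experiments.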
row,Activity,SMILES
1,Active,Cc1cc(N)c2cccc(Cl)c2n1

# Biological target: T1, Nuclear receptor subfamily 4 group A member 2
# Test: Agonist activity at Gal4-fused human Nurr1 LBD expressed in HEK293T cells co-expressing firefly luciferase assessed as luciferase activity at 100 uM incubated for 12 to 14 hrs by hybrid reporter gene assay
# Type: cell-based
# Details: time 12-14 hrs
# In short: as §1
row,Activity,SMILES
1,inactive,CCN(CC)CCCC(C)Nc1cc(C)nc2c(Cl)cccc12 (stereo not drawn)
2,inactive,CCN(CC)Cc1cc(Nc2cc(C)nc3c(Cl)cccc23)ccc1O

# Continued, compound first:
row,SMILES,Activity
1,Nc1c(Cl)ccc2ncccc12,inactive
2,Nc1ccc(Cl)c2ncccc12,inactive
3,Nc1ccc2ccc(Cl)cc2n1,inactive

# Biological target: T1, Nuclear receptor subfamily 4 group A member 2
# Test: Agonist activity at Gal4-fused human Nurr1 LBD expressed in HEK293T cells co-expressing firefly luciferase assessed as luciferase activity at 300 uM incubated for 12 to 14 hrs by hybrid reporter gene assay
# Type: cell-based
# Details: time 12-14 hrs
# In short: as §1
row,Activity,SMILES
1,inactive,Clc1ccc2c(Cl)ccnc2c1
2,inactive,Nc1ccnc2ccccc12
3,inactive,Nc1ccnc2c(F)cccc12
4,inactive,Nc1ccnc2c(C(F)(F)F)cccc12
5,inactive,Nc1cnc2cc(Cl)ccc2c1
